Experimental data from different studies.
Each line is one published result; the experiments were not run side by side.
Target: cAMP-dependent protein kinase catalytic subunit PRKX (PRKX, Homo sapiens, UniProt P51817)
Sequence (P51817 1-358, as in one of the studies): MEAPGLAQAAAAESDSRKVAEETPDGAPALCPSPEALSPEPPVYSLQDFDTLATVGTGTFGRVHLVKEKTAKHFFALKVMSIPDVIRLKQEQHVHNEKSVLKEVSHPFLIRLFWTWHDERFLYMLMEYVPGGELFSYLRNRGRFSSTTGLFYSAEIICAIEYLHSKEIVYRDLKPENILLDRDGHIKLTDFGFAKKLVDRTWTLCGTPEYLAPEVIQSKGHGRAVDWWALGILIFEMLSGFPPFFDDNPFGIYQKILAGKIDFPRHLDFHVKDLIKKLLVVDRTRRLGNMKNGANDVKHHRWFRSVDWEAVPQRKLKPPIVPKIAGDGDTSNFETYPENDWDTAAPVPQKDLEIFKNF

| Compound | observed | mode | technique | concentration | endpoint | result |
| --- | --- | --- | --- | --- | --- | --- |
| Cn1cc(-c2cc(F)cc(N3CCn4c(cc5c4CCCC5)C3=O)c2CO)cc(Nc2ccc(N3CCN(C4COC4)CC3)cn2)c1=O | enzyme activity | inhibitor | – | 0.1 µM | inhibition | 17% |
| Cn1cncc1[C@@](O)(COc1ccc(C#N)cc1-c1ccc(OC(F)(F)F)cc1)c1ccc(C#N)cc1 | cell-free assay | – | competition with immobilised ligand | 1 µM | remaining binding | 94% |
| Cc1nn(C)cc1-c1nc2c(N3CCN(Cc4ccc(Cl)cc4)CC3)c(Cl)cnc2[nH]1 | binding | – | competition with immobilised ligand | 1 µM | remaining binding | 18% |
| CC(C)(C)c1cc(C=C(C#N)C#N)cc(Br)c1O | enzyme activity | inhibitor | – | 0.5 µM | remaining activity | 102% |
| COc1cc(Nc2ncc(F)c(Nc3ccc4c(n3)NC(=O)C(C)(C)O4)n2)cc(OC)c1OC | binding | – | – | 10 µM | inhibition | 0% |
| Cn1cc(-c2cccc(N3CCc4c(sc5c4CC(C)(C)C5)C3=O)c2CO)cc(Nc2ccncn2)c1=O | enzyme activity | inhibitor | – | 1 µM | inhibition | 1% |
| Nc1ncc(-c2nc(N3CCOCC3)nc(N3CCOCC3)n2)c(C(F)F)n1 | binding | – | competition with immobilised ligand | 10 µM | remaining binding | 90% |
| O=c1[nH]c2ccccc2n1C1CCN(Cc2ccc(-c3[nH]c4cc5ncnc5cc4nc3-c3ccccc3)cc2)CC1 | cell-free assay | – | – | 0.5 µM | remaining signal | 101% |
| COc1ncccc1-c1cnn2ccc(N3CCN(C(=O)OC(C)C)CC3)nc12 | binding | – | competition with immobilised ligand | 1 µM | remaining binding | 100% |
